Reference: ChEMBL document CHEMBL1144020, “Development of prodrug 4-chloro-3-(5-methyl-3-{[4-(2-pyrrolidin-1-ylethoxy)phenyl]amino}-1,2,4-benzotriazin-7-yl)phenyl benzoate (TG100801): a topically administered therapeutic candidate in clinical trials for the treatment of age-related macular degeneration” (J Med Chem, 2008)
Each block holds one compound with its values, some of them ahead of it.

Experiments:
[1] = biological target: Proto-oncogene tyrosine-protein kinase Src (Homo sapiens, UniProt P12931); assay: Inhibition of Src
[2] = biological target: Vascular endothelial growth factor receptor 2 (Homo sapiens, UniProt P35968); assay: Inhibition of VEGFR2
[3] = biological target: Tyrosine-protein kinase Yes (Homo sapiens, UniProt P07947); assay: Inhibition of YES
[4] = Stability at 120 degC after 1 hr; assay type: physicochemical
Summary of the method: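 Prodrugs at 0.5% in 0.5% HPMC/5% dextrose, pH 6.7, in closed vials, autoclaved at 120 °C for 1 h. After cooling, percent remaining was assessed by reverse-phase HPLC with diode-array and ELSD detection.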

[5] = Tmax in C57BL/6 mouse retina at 137 nM instilled per eye; assay type: ADME, organism-based; settings: topical or ocular, 137 nM per eye
Summary of the method: (§1)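 One 10 µL topical drop per eye (70 µg, 137 nmol; 0.7% w/v in 27% w/v PL90G aqueous formulation) to 20 male C57BL/6 mice. Composite sampling, N = 4 per time point at 0.5, 1, 3, 7 and 24 h. Cornea, retina and choroid/sclera eye cup were dissected and plasma taken at euthanasia. LC/MS/MS quantitation; Tmax and Cmax from measured levels; AUC by linear trapezoidal rule on mean data.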

[6] = Cmax in C57BL/6 mouse retina at 137 nM instilled per eye; assay type: ADME, organism-based; parameters: dose 137 nM, route ophthalmic; settings: topical or ocular, 137 nM per eye; summary of the method: as §1
[7] = AUC (0 to 24 hrs) in C57BL/6 mouse retina at 137 nM instilled per eye; assay type: ADME, organism-based; parameters: time < 24 hr, dose 137 nM, route ophthalmic; settings: topical or ocular, 137 nM per eye; summary of the method: as §1
[8] = Tmax in C57BL/6 mouse choroid/sclera at 137 nM instilled per eye; assay type: ADME, organism-based; settings: topical or ocular, 137 nM per eye; summary of the method: as §1
[9] = Cmax in C57BL/6 mouse choroid/sclera at 137 nM instilled per eye; assay type: ADME, organism-based; parameters: dose 137 nM, route ophthalmic; settings: topical or ocular, 137 nM per eye; summary of the method: as §1
[10] = Tmax in C57BL/6 mouse cornea at 137 nM instilled per eye; assay type: ADME, organism-based; settings: topical or ocular, 137 nM per eye; summary of the method: as §1
[11] = Cmax in C57BL/6 mouse cornea at 137 nM instilled per eye; assay type: ADME, organism-based; parameters: dose 137 nM, route ophthalmic; settings: topical or ocular, 137 nM per eye; summary of the method: as §1
[12] = AUC (0 to 24 hrs) in C57BL/6 mouse cornea at 137 nM instilled per eye; assay type: ADME, organism-based; parameters: dose 137 nM, time < 24 hr, route ophthalmic; settings: topical or ocular, 137 nM per eye; summary of the method: as §1
[13] = AUC (0 to 24 hrs) in C57BL/6 mouse choroid/sclera at 137 nM instilled per eye; assay type: ADME, organism-based; parameters: time < 24 hr, dose 137 nM, route ophthalmic; settings: topical or ocular, 137 nM per eye; summary of the method: as §1
[14] = Tmax in C57BL/6 mouse plasma at 137 nM instilled per eye; assay type: ADME, organism-based; settings: topical or ocular, 137 nM per eye; summary of the method: as §1
[15] = Cmax in C57BL/6 mouse plasma at 137 nM instilled per eye; assay type: ADME, organism-based; parameters: dose 137 nM, route ophthalmic; settings: topical or ocular, 137 nM per eye; summary of the method: as §1
[16] = Antiproliferative activity against VEGF-stimulated human RMVEC cells after 48 hrs; assay type: functional, cell-based
Summary of the method: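 Human retinal microvascular endothelial cells (~1.5 × 10³/well) were made quiescent for ~48 h in growth-factor-free medium with 10% FBS. Cells were pretreated ~60 min with compound (5–0.00229 or 2–0.00195 µM) in medium with 10% FBS and 50 µg/mL heparin. VEGF 50 ng/mL was added for 48 h at 37 °C/5% CO₂. XTT read at 492/690 nm; IC50 by nonlinear regression.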

[17] = Half life in C57BL/6 mouse administered topically at 0.7% w/v thrice a day; assay type: ADME, organism-based; settings: in vivo, topical or ocular
Mus musculus [18] = assay: Reduction of VEGF-induced retinal leak in BALB/c mouse administered topically at 137 nM q.d; assay type: functional; parameters: scale not given: the % may be the effect or the level left
Mus musculus [19] = assay: Reduction of VEGF-induced retinal leak in BALB/c mouse administered topically at 137 nM thrice a day; assay type: functional; parameters: scale not given: the % may be the effect or the level left
Mus musculus [20] = assay: Inhibition of FAK-Y861 phosphorylation in mouse at 5 mg/kg

Chain of Proto-oncogene tyrosine-protein kinase Src (P12931 2-536 limits assumed): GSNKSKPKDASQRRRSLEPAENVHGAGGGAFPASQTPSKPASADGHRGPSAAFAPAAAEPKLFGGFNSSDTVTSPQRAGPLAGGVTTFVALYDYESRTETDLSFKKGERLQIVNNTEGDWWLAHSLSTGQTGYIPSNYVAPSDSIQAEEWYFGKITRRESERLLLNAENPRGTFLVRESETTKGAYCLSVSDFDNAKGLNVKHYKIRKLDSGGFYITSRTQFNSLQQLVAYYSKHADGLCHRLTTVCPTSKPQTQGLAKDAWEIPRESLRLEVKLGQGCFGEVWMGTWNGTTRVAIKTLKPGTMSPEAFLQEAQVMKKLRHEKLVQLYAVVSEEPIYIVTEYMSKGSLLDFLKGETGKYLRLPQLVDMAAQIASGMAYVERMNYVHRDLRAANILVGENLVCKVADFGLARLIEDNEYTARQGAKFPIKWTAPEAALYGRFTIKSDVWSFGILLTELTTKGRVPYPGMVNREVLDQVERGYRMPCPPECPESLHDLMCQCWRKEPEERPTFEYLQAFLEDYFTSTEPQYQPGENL
Chain of Tyrosine-protein kinase Yes (P07947 whole entry): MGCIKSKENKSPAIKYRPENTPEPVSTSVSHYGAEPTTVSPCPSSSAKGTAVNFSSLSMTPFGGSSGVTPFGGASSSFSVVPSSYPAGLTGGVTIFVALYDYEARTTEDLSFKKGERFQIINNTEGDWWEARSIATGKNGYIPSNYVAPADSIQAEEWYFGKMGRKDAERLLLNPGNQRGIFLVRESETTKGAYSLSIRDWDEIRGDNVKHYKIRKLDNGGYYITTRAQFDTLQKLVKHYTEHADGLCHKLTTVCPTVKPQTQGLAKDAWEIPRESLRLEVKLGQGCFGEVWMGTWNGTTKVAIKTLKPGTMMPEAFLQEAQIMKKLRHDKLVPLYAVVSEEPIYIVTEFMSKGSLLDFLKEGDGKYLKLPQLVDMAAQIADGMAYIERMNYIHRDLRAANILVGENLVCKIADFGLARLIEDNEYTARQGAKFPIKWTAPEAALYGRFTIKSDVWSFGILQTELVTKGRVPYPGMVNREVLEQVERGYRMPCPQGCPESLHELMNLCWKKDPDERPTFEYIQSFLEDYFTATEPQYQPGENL
Chain of Vascular endothelial growth factor receptor 2 (P35968 whole entry): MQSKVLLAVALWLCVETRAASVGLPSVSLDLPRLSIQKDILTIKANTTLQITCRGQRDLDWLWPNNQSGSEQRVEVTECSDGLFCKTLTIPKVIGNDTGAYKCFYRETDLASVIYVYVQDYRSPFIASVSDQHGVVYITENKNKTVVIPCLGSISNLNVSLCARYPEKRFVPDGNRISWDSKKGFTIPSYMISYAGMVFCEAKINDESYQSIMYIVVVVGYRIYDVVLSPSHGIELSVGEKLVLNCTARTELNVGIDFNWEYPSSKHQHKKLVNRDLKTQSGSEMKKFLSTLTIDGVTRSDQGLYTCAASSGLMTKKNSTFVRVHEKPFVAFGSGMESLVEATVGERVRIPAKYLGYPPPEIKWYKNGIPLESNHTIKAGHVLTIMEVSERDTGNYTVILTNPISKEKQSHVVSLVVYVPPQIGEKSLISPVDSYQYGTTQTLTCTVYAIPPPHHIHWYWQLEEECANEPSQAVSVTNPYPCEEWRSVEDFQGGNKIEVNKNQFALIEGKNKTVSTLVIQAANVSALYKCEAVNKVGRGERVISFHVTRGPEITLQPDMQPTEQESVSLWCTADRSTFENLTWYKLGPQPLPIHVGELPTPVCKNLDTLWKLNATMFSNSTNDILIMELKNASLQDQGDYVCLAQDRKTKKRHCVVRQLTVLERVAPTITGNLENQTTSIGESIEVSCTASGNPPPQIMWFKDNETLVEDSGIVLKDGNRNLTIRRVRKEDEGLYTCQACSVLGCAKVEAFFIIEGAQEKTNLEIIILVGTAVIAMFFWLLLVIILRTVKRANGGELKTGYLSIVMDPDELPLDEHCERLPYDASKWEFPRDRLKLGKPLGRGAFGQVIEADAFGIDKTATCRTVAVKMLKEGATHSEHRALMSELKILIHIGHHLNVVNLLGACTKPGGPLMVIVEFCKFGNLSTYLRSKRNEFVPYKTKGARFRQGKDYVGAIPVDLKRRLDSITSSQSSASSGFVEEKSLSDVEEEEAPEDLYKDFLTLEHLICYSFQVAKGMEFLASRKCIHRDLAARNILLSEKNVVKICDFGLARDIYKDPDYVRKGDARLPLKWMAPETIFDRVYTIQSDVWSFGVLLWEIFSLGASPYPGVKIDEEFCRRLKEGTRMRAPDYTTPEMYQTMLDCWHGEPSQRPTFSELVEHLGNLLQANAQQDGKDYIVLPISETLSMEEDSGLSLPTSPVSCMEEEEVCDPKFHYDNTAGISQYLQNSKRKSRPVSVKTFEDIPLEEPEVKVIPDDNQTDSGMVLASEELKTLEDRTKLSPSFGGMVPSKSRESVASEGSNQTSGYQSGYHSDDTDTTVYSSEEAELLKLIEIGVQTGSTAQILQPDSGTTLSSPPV

IC50 [1]: 1.8 nM
IC50 [2]: 2.2 nM
IC50 [3]: 0.3 nM
Stability ([4]; 1 h): Stable
Tmax at 0.137 µM [5]: 30 min
Cmax at 0.137 µM [6]: 3.6 µM
AUC(0-t) at 24 h, 0.137 µM [7]: 3.2 µg·h/mL
Tmax at 0.137 µM [8]: 30 min
Cmax at 0.137 µM [9]: 23.4 µM
Tmax at 0.137 µM [10]: 30 min
Cmax at 0.137 µM [11]: 64 µM
AUC(0-t) at 24 h, 0.137 µM [12]: 560 µg·h/mL
AUC(0-t) at 24 h, 0.137 µM [13]: 240 µg·h/mL
Tmax at 0.137 µM [14]: 360 min
Cmax at 0.137 µM [15]: 0.002 µM
half-life [17]: 30 min
SMILES: Cc1cc(-c2cc(O)ccc2Cl)cc2nnc(Nc3ccc(OCCN4CCCC4)cc3)nc12
IC50 [16]: 610 nM
Activity (Mus musculus [18]): 60%
Activity (Mus musculus [19]): 85%
inhibition in vivo at 5 mg/kg (Mus musculus [20]): > 90%

remaining at 1 h ([4]; read-out: Stability): > 90%
SMILES: Cc1ccc(C(=O)Oc2ccc(Cl)c(-c3cc(C)c4nc(Nc5ccc(OCCN6CCCC6)cc5)nnc4c3)c2)cc1
